Consider 11 compounds from ChEMBL document CHEMBL5055637, “Novel C-3-(N-alkyl-aryl)-aminomethyl rifamycin SV derivatives exhibit activity against rifampicin-resistant Mycobacterium tuberculosis RpoBS522L strain and display a different binding mode at the RNAP β-subunit site compared to rifampicin” (2021).

≈ marks a conversion by molar mass, not a printed value.

In experiment [1] the test system is Mycobacterium tuberculosis. In words: Antitubercular activity against wild type Mycobacterium tuberculosis H37Rv ATCC 25618 assessed as bacterial growth inhibition measured after 5 days by serial dilution method. To be noted: H37Rv ATCC 25618, 120 h, time 5 day. It counts as functional. A digest of the protocol:
(§1)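 Strains grown in Middlebrook 7H9 with OADC supplement and 0.05% w/v Tween 80. Compounds tested as 10-point 2-fold serial dilutions. Growth read as OD590 after 5 days in 7H9-OADC-Tw. Levenberg-Marquardt curve fitting gave MIC90, the concentration inhibiting growth by 90% relative to controls. Run in triplicate.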

In experiment [2] the test system is Mycobacterium tuberculosis. Description: Antitubercular activity against wild type Mycobacterium tuberculosis HN878 assessed as bacterial growth inhibition measured after 5 days by serial dilution method. The class given is functional. Conditions: HN878, 120 h, time 5 day. A digest of the protocol:
as §1

What is called MIC90 is an inhibitory concentration at the 90% level, which refers to growth in some studies and to a panel of isolates in others. `CO[C@H]1/C=C/O[C@@]2(C)Oc3c(C)c(O)c4c(O)c(c(CNCc5ccccc5)c(O)c4c3C2=O)NC(=O)/C(C)=C\C=C\[C@H](C)[C@H](O)[C@@H](C)[C@@H](O)[C@@H](C)[C@H](OC(C)=O)[C@@H]1C`: the MIC90 in experiment [1] was 0.097 µM (≈ 0.0792 µg/mL).

In the case of `CO[C@H]1/C=C/O[C@@]2(C)Oc3c(C)c(O)c4c(O)c(c(CN5CCN(CCO)CC5)c(O)c4c3C2=O)NC(=O)/C(C)=C\C=C\[C@H](C)[C@H](O)[C@@H](C)[C@@H](O)[C@@H](C)[C@H](OC(C)=O)[C@@H]1C`, the MIC90 was found to be 0.034 µM (≈ 0.0286 µg/mL) in experiment [1] and 0.07 µM (≈ 0.0588 µg/mL) in experiment [2].

In the case of `CO[C@H]1/C=C/O[C@@]2(C)Oc3c(C)c(O)c4c(O)c(c(CNCCc5ccc(O)cc5)c(O)c4c3C2=O)NC(=O)/C(C)=C\C=C\[C@H](C)[C@H](O)[C@@H](C)[C@@H](O)[C@@H](C)[C@H](OC(C)=O)[C@@H]1C`, the MIC90 in experiment [1] came to 0.066 µM (≈ 0.0559 µg/mL); in experiment [2] it was 0.22 µM (≈ 0.186 µg/mL).

`CO[C@H]1/C=C/O[C@@]2(C)Oc3c(C)c(O)c4c(O)c(c(CNCc5cccs5)c(O)c4c3C2=O)NC(=O)/C(C)=C\C=C\[C@H](C)[C@H](O)[C@@H](C)[C@@H](O)[C@@H](C)[C@H](OC(C)=O)[C@@H]1C`: the MIC90 was determined as 0.082 µM (≈ 0.0675 µg/mL) in experiment [1] and 0.2 µM (≈ 0.165 µg/mL) in experiment [2].

`CO[C@H]1/C=C/O[C@@]2(C)Oc3c(C)c(O)c4c(O)c(c(CNCc5ccncc5)c(O)c4c3C2=O)NC(=O)/C(C)=C\C=C\[C@H](C)[C@H](O)[C@@H](C)[C@@H](O)[C@@H](C)[C@H](OC(C)=O)[C@@H]1C`: the results for the MIC90 in experiment [1] and in experiment [2] were 0.075 µM (≈ 0.0613 µg/mL) and 0.31 µM (≈ 0.254 µg/mL), respectively.

`NNC(=O)c1ccncc1` [ISONIAZID]: the MIC90 came to 0.28 µM (≈ 0.0384 µg/mL) in experiment [1] and 0.29 µM (≈ 0.0398 µg/mL) in experiment [2].

Consider `CO[C@H]1/C=C/O[C@@]2(C)Oc3c(C)c(O)c4c(O)c(c(CNCc5ccco5)c(O)c4c3C2=O)NC(=O)/C(C)=C\C=C\[C@H](C)[C@H](O)[C@@H](C)[C@@H](O)[C@@H](C)[C@H](OC(C)=O)[C@@H]1C`, for which the MIC90 in experiment [1] was determined as 0.09 µM (≈ 0.0726 µg/mL); in experiment [2], 0.45 µM (≈ 0.363 µg/mL).

Turning to `CO[C@H]1/C=C/O[C@@]2(C)Oc3c(C)c(O)c4c(O)c(c(CNCc5ccc(S(C)(=O)=O)cc5)c(O)c4c3C2=O)NC(=O)/C(C)=C\C=C\[C@H](C)[C@H](O)[C@@H](C)[C@@H](O)[C@@H](C)[C@H](OC(C)=O)[C@@H]1C`, the values for the MIC90 in experiment [1] and in experiment [2] were 0.039 µM (≈ 0.0349 µg/mL) and 0.096 µM (≈ 0.0859 µg/mL), respectively.

`CO[C@H]1/C=C/O[C@@]2(C)Oc3c(C)c(O)c4c(O)c(c(CNCCc5c[nH]c6ccccc56)c(O)c4c3C2=O)NC(=O)/C(C)=C\C=C\[C@H](C)[C@H](O)[C@@H](C)[C@@H](O)[C@@H](C)[C@H](OC(C)=O)[C@@H]1C`: the MIC90 was determined as 0.039 µM (≈ 0.0339 µg/mL) in experiment [1] and 0.39 µM (≈ 0.339 µg/mL) in experiment [2].

For the compound `CO[C@H]1/C=C/O[C@@]2(C)Oc3c(C)c(O)c4c(O)c(c(/C=N/N5CCN(C)CC5)c(O)c4c3C2=O)NC(=O)/C(C)=C\C=C\[C@H](C)[C@H](O)[C@@H](C)[C@@H](O)[C@@H](C)[C@H](OC(C)=O)[C@@H]1C` [RIFAMPIN], the MIC90 in experiment [1] came to 0.0045 µM (≈ 0.0037 µg/mL); in experiment [2] it was 0.02 µM (≈ 0.0165 µg/mL).

For `COC(=O)c1ccc(CNCc2c3c(O)c4c(O)c(C)c5c(c4c2O)C(=O)[C@@](C)(O/C=C/[C@H](OC)[C@@H](C)[C@@H](OC(C)=O)[C@H](C)[C@H](O)[C@H](C)[C@@H](O)[C@@H](C)/C=C/C=C(/C)C(=O)N3)O5)cc1`, the MIC90 in experiment [1] was 0.12 µM (≈ 0.105 µg/mL); in experiment [2] it was 0.53 µM (≈ 0.464 µg/mL).
